MrgX1 allo act: human MrgX1 positive allosteric modulation, primary screen. Q96LB2. MrgX1-HEK293, Fluo-4 calcium flux, FDSS; stronger effect = higher value. B-score at 10 µM. 0.63% of 310,000 active;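 active = plate-corrected calcium response at least 3 library SD above typical, normal starting fluorescence, not activating the receptor alone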;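 also: compound read alongside a low EC10 to EC30 dose of BAM8-22 agonist; peak minus trough fluorescence over baseline measured at the second addition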
Target sequence (Q96LB2 whole entry, looked up): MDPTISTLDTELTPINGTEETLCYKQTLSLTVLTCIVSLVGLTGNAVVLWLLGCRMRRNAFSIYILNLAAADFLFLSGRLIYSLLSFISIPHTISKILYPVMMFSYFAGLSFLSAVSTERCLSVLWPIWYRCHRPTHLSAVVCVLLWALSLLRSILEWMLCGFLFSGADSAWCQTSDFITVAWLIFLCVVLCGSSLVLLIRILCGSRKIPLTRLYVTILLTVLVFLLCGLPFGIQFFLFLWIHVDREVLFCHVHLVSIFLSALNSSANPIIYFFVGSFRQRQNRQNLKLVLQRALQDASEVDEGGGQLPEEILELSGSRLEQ
MrgX1 agonist: human MrgX1 receptor agonism, primary screen; Q96LB2; MrgX1-HEK293 cells, Fluo-4 calcium fluorescence, agonist mode; stronger effect = higher value; B-score at 10 µM; 0.44% of 310,000 active; AID 588627;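 active = calcium response B-score plate-corrected fluorescence ratio at least 3 library SD, with starting fluorescence B-score inside 5 SD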
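System: HEK293 cells stably expressing human MrgX1 receptor; Dosing: test compound in the initial addition of three; Schedule: overnight plating, then 30 min 37 °C plus 30 min room-temperature dye loading; Detection: kinetic calcium dye fluorescence, Fluo-4 NW; Controls: per-plate positive and negative controls for Z′ factor.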
RGS4 pot: RGS4 potentiation or activation | HEK293 M3R/inducible RGS4, carbachol calcium flux Fluo4; stronger effect = lower value | B-score at 10 µM | 0.92% of 310,000 active;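 active = B-score of the integrated calcium signal more than 4 SD below the library mean, with starting fluorescence not abnormally high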;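 also: negative B-score means reduced calcium response which marks RGS4 activation or potentiation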
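Detection: kinetic calcium fluorescence imaging with Fluo4-AM dye, 2 µM / Material: HEK293 cells with stable M3R and inducible RGS4 / Schedule: recording 10 s baseline at 1 Hz, 100 s post-agonist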
RGS4 inh: human RGS4 inhibition; 0.45% of 310,000 active; P49798; AID 463165; HEK293 M3R/RGS4 inducible, Fluo-4 calcium flux; stronger effect = higher value; triggered by carbachol at its EC20; B-score at 10 µM;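 active = B-score, a plate-corrected calcium signal, over three deviations above library mean, with baseline fluorescence within five deviations of library mean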;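 also: RGS4 expression induced by doxycycline in cells with stable M3 receptor; B-score is computed from the integrated fluorescence ratio over baseline after carbachol; higher B-score means a larger calcium signal and so more RGS4 inhibition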
Target sequence (P49798 whole entry, looked up): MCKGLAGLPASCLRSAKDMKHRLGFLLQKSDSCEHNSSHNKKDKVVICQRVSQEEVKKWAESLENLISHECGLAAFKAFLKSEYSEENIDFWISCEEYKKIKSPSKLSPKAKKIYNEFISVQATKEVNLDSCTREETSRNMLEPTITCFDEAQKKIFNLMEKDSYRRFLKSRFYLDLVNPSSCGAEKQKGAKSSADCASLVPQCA
MrgX1 antagonist: antagonists of human MrgX1 receptor. MRGX1-HEK293 calcium flux, Fluo-4, BAM8-22 antagonism; stronger effect = lower value. Q96LB2. AID 588676. 1.3% of 310,000 active. B-score at 10 µM;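 active = calcium-response B-score plate-corrected more than 3 library SD below zero, starting fluorescence within 5 deviations, no agonist response on first addition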;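 also: peak minus trough fluorescence over baseline after final BAM8-22 challenge near maximal dose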
MrgX1 ag confirm: reconfirmed activator of human MrgX1 receptor signaling; shares compounds with MrgX1 agonist; MrgX1-HEK293, Fluo-4 calcium fluorescence, FDSS; activation, % at 10 µM; 78% of 600 active; AID 602412;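 active = calcium signal rise, corrected for plate position, at least 3 library SD high, with starting brightness within 5 such deviations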
HEK293 Ca flux: counter-screen for MrgX1 antagonists: effect in parental HEK293 cells; shares compounds with MrgX1 antagonist; Fluo-4 calcium fluorescence, FDSS; fluorescence ratio F(max-min)/F0 at 10 µM; 2% of 4,000 active; AID 624111;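 active = duplicate-averaged calcium fluorescence ratio at least three times the standard deviation of buffer wells, a nonspecific response in parental cells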
HEK293 Ca counter: activity in parental HEK293 cells without MrgX1; parental HEK293 calcium flux, Fluo-4 fluorescence ratio; stronger effect = higher value; fluorescence ratio F(max-min)/F0 at 10 µM; 0.4% of 4,000 active; shares compounds with MrgX1 antagonist;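 active = calcium fluorescence ratio, averaged over duplicates, at least 3 SD of the buffer-well ratio, meaning a nonspecific response in receptor-free cells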;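 also: untransfected parental HEK293 lacking MrgX1 used as counterscreen for MrgX1 allosteric activators; fluorescence change taken during the second addition on a kinetic imager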
HEK293 Ca cntr2: activity in parental HEK293 cells lacking MrgX1 receptor; shares compounds with MrgX1 antagonist; fluorescence ratio F(max-min)/F0 at 10 µM; 8.7% of 4,000 active; Fluo-4 calcium fluorescence (FDSS); stronger effect = higher value;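 active = calcium fluorescence ratio at least three times the spread of buffer wells, meaning a non-specific response in parental cells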
Hits are given with their value. The list is not random: actives were taken first. Their share in the collection is about 3.5%.

For CC(C)N(CCO)C(=O)CCc1nnc(Cc2cccc(C(F)(F)F)c2)o1 the results were MrgX1 allo act inactive, MrgX1 agonist inactive, RGS4 pot inactive, RGS4 inh inactive and MrgX1 antagonist inactive.
For CC(C)Cc1csc(NC(=O)c2ccc(Cl)cc2)c1C(=O)O the results were MrgX1 allo act inactive, MrgX1 agonist 37, RGS4 pot inactive, RGS4 inh inactive, MrgX1 antagonist inactive, MrgX1 ag confirm 224%, HEK293 Ca flux inactive, HEK293 Ca counter inactive and HEK293 Ca cntr2 52.
`CC(NC(=O)Cn1nc(C(F)(F)F)c2c1CCC2)c1ccccc1` (stereo not drawn) gave MrgX1 allo act inactive, MrgX1 agonist 31, RGS4 pot inactive, RGS4 inh inactive, MrgX1 antagonist inactive, MrgX1 ag confirm 134%, HEK293 Ca flux inactive, HEK293 Ca counter inactive and HEK293 Ca cntr2 inactive.
CCCn1c(=O)c(C(=O)NNC(=O)c2ccccc2Cl)c(O)c2ccccc21 was read as MrgX1 allo act inactive, MrgX1 agonist 97, RGS4 pot inactive, RGS4 inh inactive, MrgX1 antagonist inactive, MrgX1 ag confirm 308%, HEK293 Ca flux inactive, HEK293 Ca counter inactive and HEK293 Ca cntr2 64.
CC(=O)c1ccc(OC(C)C)c(CSC(=N)N)c1 was read as MrgX1 allo act inactive, MrgX1 agonist 38, RGS4 pot inactive, RGS4 inh inactive, MrgX1 antagonist inactive, MrgX1 ag confirm 199%, HEK293 Ca flux inactive, HEK293 Ca counter inactive and HEK293 Ca cntr2 inactive.
Screening CCc1nc2ccc(C(=O)N3CCN(c4ccccc4)CC3)cc2nc1CC returned MrgX1 allo act inactive, MrgX1 agonist inactive, RGS4 pot inactive, RGS4 inh inactive and MrgX1 antagonist inactive.
Screening Fc1ccc(CCNC(=S)Nc2ccc(F)c(Cl)c2)cc1 returned MrgX1 allo act inactive, MrgX1 agonist 30, RGS4 pot inactive, RGS4 inh inactive, MrgX1 antagonist inactive, MrgX1 ag confirm 150%, HEK293 Ca flux inactive, HEK293 Ca counter inactive and HEK293 Ca cntr2 inactive.
Screening CN1N=C(C(=O)Nc2ccc3c(c2)CCC3)CCC1=O returned MrgX1 allo act inactive, MrgX1 agonist inactive, RGS4 pot inactive, RGS4 inh inactive and MrgX1 antagonist inactive.
O=C(COc1ccccc1Cl)NCCNC(=O)c1cccnc1 was read as MrgX1 allo act inactive, MrgX1 agonist inactive, RGS4 pot inactive, RGS4 inh inactive and MrgX1 antagonist inactive.
Screening Cc1cc(OC(C)C(=O)Nc2ccccc2C(=O)N2CCCC2)ccc1Cl (stereo not drawn) returned MrgX1 allo act inactive, MrgX1 agonist inactive, RGS4 pot inactive, RGS4 inh inactive and MrgX1 antagonist inactive.
For COc1cccc(-n2nnc(S(=O)(=O)c3ccc(C)cc3)c2N)c1 the results were MrgX1 allo act inactive, MrgX1 agonist 36, RGS4 pot inactive, RGS4 inh inactive, MrgX1 antagonist inactive, MrgX1 ag confirm inactive, HEK293 Ca flux inactive, HEK293 Ca counter inactive and HEK293 Ca cntr2 inactive.
COc1ccccc1NC(=O)Cn1nnc(-c2ccccc2NC(=O)c2cc3ccccc3oc2=O)n1 was read as MrgX1 allo act inactive, MrgX1 agonist inactive, RGS4 pot inactive, RGS4 inh inactive and MrgX1 antagonist inactive.
CCN(CC)C1CCN(C(=O)c2ccc3nc(Cc4ccc(OC)cc4)oc3c2)C1 (stereo not drawn) was read as RGS4 pot inactive and RGS4 inh inactive.
Cc1cc2oc(=O)cc(CN3CCCc4ccccc43)c2cc1C was read as MrgX1 allo act inactive, MrgX1 agonist 67, RGS4 pot inactive, RGS4 inh inactive, MrgX1 antagonist inactive, MrgX1 ag confirm 179%, HEK293 Ca flux inactive, HEK293 Ca counter inactive and HEK293 Ca cntr2 inactive.
Screening Cc1ccc(-n2nc(C)c3c2OC(N)=C(C#N)C3c2ccncc2)cc1 (stereo not drawn) returned MrgX1 allo act inactive, MrgX1 agonist inactive, RGS4 pot inactive, RGS4 inh inactive and MrgX1 antagonist inactive.
`Cc1ccc(S(=O)(=O)C(C#N)c2nc3ccccc3nc2N2CCCC2)cc1` (stereo not drawn) gave MrgX1 allo act inactive, MrgX1 agonist 30, RGS4 pot inactive, RGS4 inh inactive, MrgX1 antagonist inactive, MrgX1 ag confirm inactive, HEK293 Ca flux inactive, HEK293 Ca counter inactive and HEK293 Ca cntr2 52.
For CCOC(=O)c1ccc(N2C(=O)C3C(C2=O)C(C(=O)c2ccc(Cl)cc2)N2CCCC32)cc1 (stereo not drawn) the results were MrgX1 allo act inactive, MrgX1 agonist 43.1, RGS4 pot inactive, RGS4 inh inactive, MrgX1 antagonist inactive, MrgX1 ag confirm inactive, HEK293 Ca flux inactive, HEK293 Ca counter inactive and HEK293 Ca cntr2 52.3.
For COc1ccc(C(=O)Nc2nnc(-c3ccccc3)o2)cc1OC the results were MrgX1 allo act inactive, MrgX1 agonist inactive, RGS4 pot inactive, RGS4 inh inactive and MrgX1 antagonist inactive.
Screening CC(C)C(=O)N1CCN(c2ccccc2NC(=S)NC(=O)Cc2ccccc2)CC1 returned MrgX1 allo act inactive, MrgX1 agonist inactive, RGS4 pot inactive, RGS4 inh inactive and MrgX1 antagonist inactive.
Screening CC(=O)c1cc(C#N)c(SCc2ccccc2C#N)nc1C returned MrgX1 allo act inactive, MrgX1 agonist inactive, RGS4 pot inactive, RGS4 inh inactive and MrgX1 antagonist inactive.
`Cc1ccccc1OCC(=O)NNC(=S)NC(=O)c1ccco1` gave MrgX1 allo act inactive, MrgX1 agonist 71, RGS4 pot inactive, RGS4 inh inactive, MrgX1 antagonist inactive, MrgX1 ag confirm 327%, HEK293 Ca flux inactive, HEK293 Ca counter inactive and HEK293 Ca cntr2 62.
Cc1c2ccccc2nc2c(F)c(NCCO)c(F)c(F)c12 was read as MrgX1 allo act inactive, MrgX1 agonist 30, RGS4 pot inactive, RGS4 inh inactive, MrgX1 antagonist inactive, MrgX1 ag confirm inactive, HEK293 Ca flux 0.12, HEK293 Ca counter inactive and HEK293 Ca cntr2 inactive.
`COc1ccc(-c2csc(N=C(N)N)n2)cc1` gave MrgX1 allo act inactive, MrgX1 agonist inactive, RGS4 pot inactive, RGS4 inh inactive and MrgX1 antagonist inactive.
`CS(=O)(=O)c1nc(-c2ccccc2)cc(C(F)(F)F)n1` gave MrgX1 allo act inactive, MrgX1 agonist 38, RGS4 pot inactive, RGS4 inh inactive, MrgX1 antagonist inactive, MrgX1 ag confirm 184%, HEK293 Ca flux inactive, HEK293 Ca counter inactive and HEK293 Ca cntr2 inactive.
